Measurements: ChEMBL document CHEMBL1154178, “Puupehanol, a sesquiterpene-dihydroquinone derivative from the marine sponge Hyrtios sp” (Bioorg Med Chem Lett, 2009)
In brackets after ≈: the same amount, converted by molar mass. Activity calls are given as the source filed them. The calls are words filed in the database; no cut-off is given here.

Tests used:
Format in all cases: functional, organism-based
[1] = test system: Cryptococcus neoformans; assay: Antifungal activity against Cryptococcus neoformans ATCC 90113 after 72 hrs by two fold serial dilution technique; details: ATCC 90113, 72 h
Procedure, shortened: (§1)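 Top concentration in the dilution series was 20 µg/mL.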

[2] = test system: Candida albicans; assay: Antifungal activity against Candida albicans ATCC 90028 after 48 hrs by two fold serial dilution technique at 20 ug/mL; procedure, shortened: as §1
[3] = test system: Nakaseomyces glabratus; assay: Antifungal activity against Candida glabrata ATCC 90030 after 48 hrs by two fold serial dilution technique at 20 ug/mL; procedure, shortened: as §1
[4] = test system: Pichia kudriavzevii; assay: Antifungal activity against Candida krusei ATCC 6258 after 48 hrs by two fold serial dilution technique at 20 ug/mL; procedure, shortened: as §1
[5] = test system: Aspergillus fumigatus; assay: Antifungal activity against Aspergillus fumigatus ATCC 90906 after 48 hrs by two fold serial dilution technique at 20 ug/mL; procedure, shortened: as §1
[6] = test system: Pichia kudriavzevii; assay: Antifungal activity against Candida krusei ATCC 6258 after 48 hrs by two fold serial dilution technique; details: ATCC 6258, 48 h
[7] = test system: Candida albicans; assay: Antifungal activity against Candida albicans ATCC 90028 after 48 hrs by two fold serial dilution technique; details: ATCC 90028, 48 h
[8] = test system: Aspergillus fumigatus; assay: Antifungal activity against Aspergillus fumigatus ATCC 90906 after 48 hrs by two fold serial dilution technique
[9] = test system: Nakaseomyces glabratus; assay: Antifungal activity against Candida glabrata ATCC 90030 after 48 hrs by two fold serial dilution technique; details: ATCC 90030, 48 h; procedure, shortened: as §1
[10] = test system: Cryptococcus neoformans; assay: Antifungal activity against Cryptococcus neoformans ATCC 90113 after 72 hrs by two fold serial dilution technique at 20 ug/mL; procedure, shortened: as §1

| IC50 [1] | MIC [1] | SMILES | MFC [1] | Activity [2] | Activity [3] | Activity [4] | Activity [5] | IC50 [6] | IC50 [7] | IC50 ([8]; ATCC 90906, 48 h) | IC50 [9] | MFC [9] | MIC [9] | other results |
| --- | --- | --- | --- | --- | --- | --- | --- | --- | --- | --- | --- | --- | --- | --- |
| 5.73 µg/mL (≈ 15.8 µM) | 10 µg/mL (≈ 27.6 µM) | CC1(C)CCC[C@]2(C)[C@H]3C=C4C(=CC(=O)C(O)=C4Cl)O[C@@]3(C)CC[C@@H]12 [CHLOROPUUPEHENONE] | 20 µg/mL (≈ 55.1 µM) | inactive | inactive | inactive | inactive |  |  |  |  |  |  |  |
|  |  | CC1(C)CCC[C@]2(C)[C@H]3C=C4C(=CC(=O)[C@H](O)[C@@H]4O)O[C@@]3(C)CC[C@@H]12 |  | inactive | inactive | inactive | inactive |  |  |  |  |  |  | Activity [10]: inactive |
| 0.38 µg/mL (≈ 1.16 µM) | 0.63 µg/mL (≈ 1.92 µM) | CC1(C)CCC[C@]2(C)[C@H]3C=C4C=C(O)C(=O)C=C4O[C@@]3(C)CC[C@@H]12 [PUUPEHENONE] | 1.25 µg/mL (≈ 3.81 µM) |  |  |  |  | 1.49 µg/mL (≈ 4.54 µM) | 3.02 µg/mL (≈ 9.19 µM) | 5.63 µg/mL (≈ 17.1 µM) | 2.67 µg/mL (≈ 8.13 µM) | 10 µg/mL (≈ 30.4 µM) | 10 µg/mL (≈ 30.4 µM) | MFC [6]: 2.5 µg/mL (≈ 7.61 µM); MIC [6]: 2.5 µg/mL (≈ 7.61 µM); MFC [7]: 10 µg/mL (≈ 30.4 µM); MIC [7]: 10 µg/mL (≈ 30.4 µM); MFC [8]: inactive; MIC ([8]; ATCC 90906, 48 h): 10 µg/mL (≈ 30.4 µM) |

| SMILES | IC50 [1] | MIC [1] | MFC [1] | Activity [2] | Activity [3] | Activity [4] | Activity [5] | IC50 [6] | IC50 [7] | IC50 ([8]; ATCC 90906, 48 h) | IC50 [9] | MFC [9] | MIC [9] | other results |
| --- | --- | --- | --- | --- | --- | --- | --- | --- | --- | --- | --- | --- | --- | --- |
| C[C@@H]1[C@H](O)[C@@H](C)/C=C/C=C/C=C/C=C/C=C/C=C/C=C/[C@H](O[C@@H]2O[C@H](C)[C@@H](O)[C@H](N)[C@@H]2O)C[C@@H]2O[C@](O)(C[C@@H](O)C[C@@H](O)[C@H](O)CC[C@@H](O)C[C@@H](O)CC(=O)O[C@H]1C)C[C@H](O)[C@H]2C(=O)O [AMPHOTERICIN B] | 0.34 µg/mL (≈ 0.368 µM) | 0.63 µg/mL (≈ 0.682 µM) | 0.63 µg/mL (≈ 0.682 µM) |  |  |  |  | 0.699 µg/mL (≈ 0.756 µM) | 0.26 µg/mL (≈ 0.281 µM) | 1.02 µg/mL (≈ 1.1 µM) | 0.29 µg/mL (≈ 0.314 µM) | 0.63 µg/mL (≈ 0.682 µM) | 0.63 µg/mL (≈ 0.682 µM) | MFC ([8]; ATCC 90906, 48 h): 5 µg/mL (≈ 5.41 µM) |
